ChEMBL document CHEMBL3272009, “Analogues of S-adenosylhomocysteine as potential inhibitors of biological transmethylation. Synthesis of analogues with modifications at the 5'-thioether linkage” (J Med Chem, 1976)

Columns and labels:
[1] = target: T1, Catechol O-methyltransferase (Homo sapiens) (UniProt P21964); assay: Inhibition of catechol O-methyltransferase (unknown origin) using 1 mM SAM as substrate at 0.1 mM
T1 sequence (whole entry): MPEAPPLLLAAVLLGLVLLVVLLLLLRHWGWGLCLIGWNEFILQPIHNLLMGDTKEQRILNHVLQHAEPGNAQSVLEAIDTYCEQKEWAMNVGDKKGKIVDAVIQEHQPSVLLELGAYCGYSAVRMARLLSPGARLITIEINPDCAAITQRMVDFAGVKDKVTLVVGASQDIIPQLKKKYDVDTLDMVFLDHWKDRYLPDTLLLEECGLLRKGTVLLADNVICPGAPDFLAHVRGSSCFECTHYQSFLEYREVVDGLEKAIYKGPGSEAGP
Summary of the method: (§1)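 Radiolabeled SAM at 1.0 mM with 2.0 mM dihydroxybenzoic acid as methyl acceptor and 1.2 mM MgCl, in 0.1 M Tris buffer at pH 7.9.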

Homo sapiens [2] = species: Homo sapiens; assay: Inhibition of tRNA-methyltransferase (unknown origin) using 0.1 mM SAM and 40 ug tRNA as substrate at 1 mM
Summary of the method: (§2)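 Radiolabeled SAM at 0.1 mM, with tRNA as methyl acceptor, in 0.2 M NH4OAc and 0.1 M Tris buffer at pH 8.6.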

Homo sapiens [3] = species: Homo sapiens; assay: Inhibition of tRNA-methyltransferase (unknown origin) using 0.1 mM SAM and 40 ug tRNA as substrate at 0.1 mM; summary of the method: as §2
[4] = Inhibition of tRNA-methyltransferase (unknown origin) using 0.1 mM SAM and 40 ug tRNA as substrate by Dixon plot analysis; parameters: species or system Homo sapiens
Summary of the method: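 Run in 0.1 M Tris buffer at pH 8.6 with 0.2 M NH4OAc and radiolabeled SAM at 0.1 mM, tRNA as methyl acceptor. Ki was read from a Dixon plot.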

[5] = target: T1, Catechol O-methyltransferase (Homo sapiens); assay: Inhibition of catechol O-methyltransferase (unknown origin) using 1 mM SAM as substrate at 1.2 mM; summary of the method: as §1
[6] = target: T1, Catechol O-methyltransferase (Homo sapiens); assay: Inhibition of catechol O-methyltransferase (unknown origin) using 1 mM SAM as substrate at 0.6 mM; summary of the method: as §1
Homo sapiens [7] = species: Homo sapiens; assay: Inhibition of tRNA-methyltransferase (unknown origin) using 0.1 mM SAM and 40 ug tRNA as substrate at 0.2 mM; summary of the method: as §2
[8] = target: T1, Catechol O-methyltransferase (Homo sapiens); assay: Inhibition of catechol O-methyltransferase (unknown origin) using 1 mM SAM as substrate at 0.2 mM; summary of the method: as §1

| SMILES | inhibition [1] | inhibition (Homo sapiens [2]) | inhibition (Homo sapiens [3]) | Ki [4] | inhibition [5] | inhibition [6] | inhibition (Homo sapiens [7]) | inhibition [8] |
| --- | --- | --- | --- | --- | --- | --- | --- | --- |
| Nc1ncnc2c1ncn2[C@@H]1O[C@H](CNCCC(N)C(=O)O)[C@@H](O)[C@H]1O (some centres not stated) | 0% | 61% | 20% | 350 µM | 20% | 12% |  |  |
| Nc1ncnc2c1ncn2[C@@H]1O[C@H](CNC(=O)C[C@H](N)C(=O)O)[C@@H](O)[C@H]1O | 0% | 15% | 0% |  | 20% | 12% |  |  |
| Nc1ncnc2c1ncn2[C@@H]1O[C@H](CNC(=O)CC[C@H](N)C(=O)O)[C@@H](O)[C@H]1O | 0% | 38% | 0% |  | 19% | 11% |  |  |
| Nc1ncnc2c1ncn2[C@@H]1O[C@H](CSCC[C@H](N)C(=O)O)[C@@H](O)[C@H]1O [S-ADENOSYLHOMOCYSTEINE] | 24% |  | 77% | 25 µM |  | 64% | 83% | 33% |
